Common to all, as to type: functional, cell-based
For test [1], the target named is P2Y purinoceptor 2 (Homo sapiens, UniProt P41231). Nature of the test: Agonist activity at human recombinant P2Y2 receptor expressed in 1321N1 cells assessed as stimulation of phospholipase C. The method, boiled down:
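Human P2Y2, P2Y4 or P2Y6 receptors stably expressed in 1321N1 astrocytoma cells. PLC activation was measured across a concentration range of each nucleotide. Tritiated inositol phosphates formed from a radiolabeled myo-inositol precursor were quantified by a standard ion exchange method. Values are mean ± standard error, N = 3.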

The target in test [2] is T1, P2Y purinoceptor 4 (Homo sapiens, UniProt P51582). Kind of test: Agonist activity at human recombinant P2Y4 receptor expressed in 1321N1 cells assessed as stimulation of phospholipase C. The method, boiled down: (§1)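 Human P2Y2, P2Y4 or P2Y6 receptors stably expressed in 1321N1 astrocytoma cells. PLC activation was measured across a concentration range of each nucleotide. Tritiated inositol phosphates formed from a radiolabeled myo-inositol precursor were quantified by a standard ion exchange method. EC50 was the concentration giving 50% of the maximal effect, fitted with a four-parameter logistic equation. Values are mean ± standard error, N = 3.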
T1 sequence (P51582 whole entry): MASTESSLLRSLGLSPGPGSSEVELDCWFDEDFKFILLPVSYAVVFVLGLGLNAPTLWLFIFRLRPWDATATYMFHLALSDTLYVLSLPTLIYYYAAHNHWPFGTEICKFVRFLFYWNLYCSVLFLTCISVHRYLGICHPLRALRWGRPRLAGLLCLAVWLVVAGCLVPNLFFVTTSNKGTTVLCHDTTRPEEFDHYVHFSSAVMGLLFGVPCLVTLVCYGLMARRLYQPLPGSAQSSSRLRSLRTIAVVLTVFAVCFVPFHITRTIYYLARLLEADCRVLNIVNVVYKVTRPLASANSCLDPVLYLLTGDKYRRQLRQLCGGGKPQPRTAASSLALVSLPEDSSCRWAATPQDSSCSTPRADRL

Test [3] addresses T2, P2Y purinoceptor 6 (Homo sapiens, UniProt Q15077). Nature of the test: Agonist activity at human recombinant P2Y6 receptor expressed in 1321N1 cells assessed as stimulation of phospholipase C. The method, boiled down: as §1
The target in test [4] is T1, P2Y purinoceptor 4. Nature of the test: Antagonistic activity at human recombinant P2Y4 receptor expressed in 1321N1 cells. As to conditions: filed as antagonist.
Test [5] has as its target T2, P2Y purinoceptor 6. Kind of test: Agonist activity at human recombinant P2Y6 receptor expressed in 1321N1 cells assessed as intracellular calcium mobilization. Background: A change in cytosolic calcium serves as a functional read-out for many receptors and channels.

The record followed here is ChEMBL document CHEMBL1142934, “Molecular modeling of the human P2Y2 receptor and design of a selective agonist, 2'-amino-2'-deoxy-2-thiouridine 5'-triphosphate” (J Med Chem, 2007).

As a reminder, the EC50 is the concentration giving half of the maximal effect. What is called Kb is the equilibrium dissociation constant of an antagonist, usually derived from a functional assay.

T2 sequence (Q15077 whole entry): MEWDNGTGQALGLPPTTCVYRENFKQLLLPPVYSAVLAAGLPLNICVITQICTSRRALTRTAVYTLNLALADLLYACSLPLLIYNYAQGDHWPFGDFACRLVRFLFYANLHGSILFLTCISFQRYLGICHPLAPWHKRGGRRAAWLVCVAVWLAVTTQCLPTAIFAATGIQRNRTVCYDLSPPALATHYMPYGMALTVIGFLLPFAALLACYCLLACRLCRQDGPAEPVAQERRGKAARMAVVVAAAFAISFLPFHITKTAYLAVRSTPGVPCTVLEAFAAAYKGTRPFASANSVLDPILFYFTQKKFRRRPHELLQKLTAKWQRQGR
Chain of P2Y purinoceptor 2 (P41231 whole entry): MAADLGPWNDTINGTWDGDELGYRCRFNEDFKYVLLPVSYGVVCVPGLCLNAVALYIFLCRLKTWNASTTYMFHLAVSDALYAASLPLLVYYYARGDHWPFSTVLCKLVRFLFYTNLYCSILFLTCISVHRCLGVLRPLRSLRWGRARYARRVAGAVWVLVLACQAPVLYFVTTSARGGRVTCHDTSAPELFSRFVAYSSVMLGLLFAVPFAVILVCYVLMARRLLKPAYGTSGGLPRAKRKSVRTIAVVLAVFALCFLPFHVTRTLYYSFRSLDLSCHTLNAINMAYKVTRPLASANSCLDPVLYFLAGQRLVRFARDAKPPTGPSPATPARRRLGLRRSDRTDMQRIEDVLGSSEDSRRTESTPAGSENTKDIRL

For `Cc1cn([C@@H]2O[C@H](COP(=O)(O)OP(=O)(O)OP(=O)(O)O)[C@@H](O)[C@H]2O)c(=O)[nH]c1=O` [THYMIDINE_TRIPHOSPHATE], the EC50 in test [1] is 480 nM (agonist); in test [2] it was 3900 nM (agonist); in test [3], 140 nM (agonist).

As to `Nc1ncnc2c1ncn2[C@@H]1O[C@H](COP(=O)(O)OP(=O)(O)OP(=O)(O)O)[C@@H](O)[C@H]1O`, in test [4], the Activity result was “Antagonist” and the Kb was 708 nM.

As to `O=c1ccn([C@@H]2O[C@H](COP(=O)(O)OP(=O)(O)OP(=O)(O)OP(=O)(O)OC[C@H]3OC(O)[C@H](O)[C@@H]3O)[C@@H](O)[C@H]2O)c(=O)[nH]1` (some centres not stated), the EC50 in test [1] is 1880 nM (agonist).

In the case of `Nc1cn([C@@H]2O[C@H](COP(=O)(O)OP(=O)(O)OP(=O)(O)O)[C@@H](O)[C@H]2O)c(=O)[nH]c1=O`, the values for the EC50 in test [1] and in test [3] were 5600 nM (agonist) and 333 nM (agonist), respectively.

As for `O=c1ccn([C@H]2C[C@H](O)[C@@H](COP(=O)(O)OP(=O)(O)OP(=O)(O)O)O2)c(=O)[nH]1`, the EC50 in test [1] is 1080 nM (agonist).

As to `N[C@@H]1[C@H](O)[C@@H](COP(=O)(O)OP(=O)(O)OP(=O)(O)O)O[C@H]1n1ccc(=O)[nH]c1=S`, the EC50 in test [1] was 8 nM (agonist); in test [2] it was 2400 nM (agonist); in test [3], greater than 10000 nM.

In the case of `O=c1ccn([C@@H]2O[C@H](COP(=O)(O)OP(=O)(O)OP(=O)(O)O)[C@@H](O)[C@H]2O)c(=O)[nH]1` [URIDINE TRIPHOSPHATE], the values for the EC50 in test [1], in test [2] and in test [5] were 49 nM (agonist), 73 nM (agonist) and > 10000 nM (agonist), respectively.

Regarding `O=c1[nH]c(=O)n([C@@H]2O[C@H](COP(=O)(O)OP(=O)(O)OP(=O)(O)O)[C@@H](O)[C@H]2O)cc1Br`, the EC50 in test [1] is given as 750 nM (agonist).

Take `O=C(N[C@@H]1[C@H](O)[C@@H](COP(=O)(O)OP(=O)(O)OP(=O)(O)O)O[C@H]1n1ccc(=O)[nH]c1=S)C(F)(F)F`: the EC50 is 470 nM (agonist) in test [1] and 8300 nM (agonist) in test [2].

Consider `[N-]=[N+]=Nc1cn([C@@H]2O[C@H](COP(=O)(O)OP(=O)(O)OP(=O)(O)O)[C@@H](O)[C@H]2O)c(=O)[nH]c1=O`, for which the EC50 in test [1] was 1800 nM (agonist); in test [3], 467 nM (agonist).

In the case of `O=c1ccn([C@@H]2O[C@H](COP(=O)(O)OP(=O)(O)OP(=O)(O)S)[C@@H](O)[C@H]2O)c(=O)[nH]1` (some centres not stated), in test [1], the EC50 is 240 nM (agonist).

For `O=c1[nH]c(=O)n([C@@H]2O[C@H](COP(=O)(O)OP(=O)(O)OP(=O)(O)O)[C@@H](O)[C@H]2O)cc1I`, in test [1], the EC50 was 830 nM (agonist).

Regarding `Nc1ccn([C@H]2C[C@H](O)[C@@H](COP(=O)(O)OP(=O)(O)OP(=O)(O)OP(=O)(O)OC[C@H]3O[C@@H](n4ccc(=O)[nH]c4=O)[C@H](O)[C@@H]3O)O2)c(=O)n1` [DENUFOSOL], the EC50 in test [1] is on record as 270 nM (agonist).

Take `CC(=O)N[C@@H]1[C@H](O)[C@@H](COP(=O)(O)OP(=O)(O)OP(=O)(O)O)O[C@H]1n1ccc(=O)[nH]c1=S`: the EC50 in test [1] was 6500 nM (agonist).

For `O=c1ccn([C@@H]2O[C@H](COP(=O)(O)OP(=O)(O)OP(=O)(O)O)[C@@H](O)[C@H]2O)c(=S)[nH]1`, the EC50 in test [1] is 35 nM (agonist); in test [2], 350 nM (agonist); in test [3], 1500 nM (agonist).

Regarding `N[C@@H]1[C@H](O)[C@@H](COP(=O)(O)OP(=O)(O)OP(=O)(O)O)O[C@H]1n1ccc(=O)[nH]c1=O`, the EC50 was 62 nM (agonist) in test [1], 1200 nM (agonist) in test [2] and greater than 100000 nM in test [3].

For the molecule `O=c1ccn([C@@H]2O[C@H](COP(=O)(O)OP(=O)(O)OP(=O)(O)OP(=O)(O)OC[C@H]3O[C@@H](n4ccc(=O)[nH]c4=O)[C@H](O)[C@@H]3O)[C@@H](O)[C@H]2O)c(=O)[nH]1` [DIQUAFOSOL], the EC50 in test [5] is 20000 nM (agonist).

For the molecule `CO[C@@H]1[C@H](O)[C@@H](COP(=O)(O)OP(=O)(O)OP(=O)(O)O)O[C@H]1n1ccc(=O)[nH]c1=O`, in test [1], the EC50 is 14300 nM (agonist).
